Screening data from PubChem BioAssay.
hERG protect: compounds protecting human hERG from proarrhythmic drug block; Q12809; CHO-hERG, FluxOR thallium flux, dofetilide IC70 present; activation (rescue from dofetilide block), less the hit threshold, % at 10 µM; 0.51% of 310,000 active; AID 1511;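 active = activation above the mean of controls blocked by dofetilide plus 5 SD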;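 note: thallium influx through hERG after potassium depolarization seen as dye fluorescence rise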
KCNQ1 pot: potentiates or activates the human KCNQ1 potassium channel; P51787; CHO-K1 KCNQ1, thallium flux FluxOR fluorescence; active compounds read high; B-score at 10 µM; 0.35% of 310,000 active; AID 2648;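 active = fluorescence ratio B-score, a plate-corrected score, at least three library SD, with initial intensity B-score within 5 SD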
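Medium – assay buffer, equal DMSO in all wells · Material – CHO-K1 cell line with stable KCNQ1 potassium channel expression · Signal – kinetic FluxOR thallium fluorescence, 10-s 1-Hz baseline, 110-s post-stimulus read · Compound – single concentration per compound, DMSO matched to controls · Schedule – 37 °C overnight plating, 90-min dark dye load, 20-min compound pretreatment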
KCNK3 block: human KCNK3 channel inhibition, primary screen | O14649 | CHO-KCNK3 thallium flux, FluxOR fluorescence; active compounds read low | B-score at 10 µM | 0.84% of 340,000 active | AID 602410;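 active = B-score under library mean minus 4 SD, starting fluorescence ratio at most library mean plus 5 SD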;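 note: more negative B-score means stronger inhibition of thallium flux through KCNK3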
Target sequence (O14649 whole entry, looked up): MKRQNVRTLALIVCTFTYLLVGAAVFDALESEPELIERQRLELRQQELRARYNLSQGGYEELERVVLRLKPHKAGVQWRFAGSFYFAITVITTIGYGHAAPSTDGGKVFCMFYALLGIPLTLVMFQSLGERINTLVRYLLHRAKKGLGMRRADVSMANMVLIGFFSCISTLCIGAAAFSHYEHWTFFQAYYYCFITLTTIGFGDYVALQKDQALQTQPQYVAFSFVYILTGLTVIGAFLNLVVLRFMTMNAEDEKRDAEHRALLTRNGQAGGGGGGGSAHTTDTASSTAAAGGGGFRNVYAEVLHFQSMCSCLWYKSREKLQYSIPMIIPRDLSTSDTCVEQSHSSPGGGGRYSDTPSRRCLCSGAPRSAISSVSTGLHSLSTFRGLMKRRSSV
KCNQ1 inh: blocks the human KCNQ1 potassium channel. P51787. AID 2642. CHO-K1 KCNQ1, FluxOR thallium flux fluorescence; active compounds read high. B-score at 10 µM. 1.3% of 310,000 active;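 active = compounds whose thallium flux B-score, printed positive for inhibition, exceeds three library SD while starting fluorescence stays within three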;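 note: channel opened by potassium depolarization with thallium stimulus after 20 min compound exposure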
KCNK9 block: inhibitors of human KCNK9 two-pore domain potassium channel; HEK293 KCNK9, FluxOR thallium flux fluorescence; active compounds read low; AID 488922; Q9NPC2; B-score at 10 µM; 1.2% of 310,000 active;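 active = ratio B-score over 3 SD below the library mean, with starting fluorescence within 5 SD of its mean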;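 note: negative B-score means less thallium flux so channel inhibition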
* = called active by the depositor; i = inactive; nt = no result given. Rows were chosen to be rich in hits. Some 3.1% of all compounds tested hit in one or more screens of this group.

SMILES | hERG protect | KCNQ1 pot | KCNK3 block | KCNQ1 inh | KCNK9 block
CN(C)c1oc(-c2ccccc2[N+](=O)[O-])nc1C#N | 4.7* | i | i | i | i
NC(=O)CC[C@H](NC(=O)c1ccc(F)cc1)C(=O)OCC(=O)NCc1ccc2c(c1)OCO2 | nt | nt | i | nt | nt
CC(NC(=O)c1ccncc1)C(C)(C)C (stereo unspecified) | 2.6 | 41* | i | i | i
Fc1cccc2sc(Nc3nc4c(F)cccc4s3)nc12 | 13.1* | i | i | i | i
Cc1occc1C(=O)/C(C#N)=C/c1ccc(O)c(Br)c1 | -24.6 | i | i | 11* | i
Cc1nc(Nc2ccc3c(c2)OCCO3)c2oc3ccccc3c2n1 | -13.1 | i | i | i | i
COc1cccc(CNS(=O)(=O)c2cc3c4c(c2)CCN4C(=O)CC3)c1 | -10.4 | i | i | i | i
c1cncc(C(c2nnnn2C2CCCC2)N2CCCC2)c1 (stereo unspecified) | -4.3 | i | i | i | i
CC1CCN(C(=O)c2ccc(NC3=C(Cl)C(=O)N(Cc4ccccc4)C3=O)cc2)CC1 | nt | nt | i | nt | nt
O=C(CSc1nnc(SCc2cccc3ccccc23)s1)Nc1ccc(C(=O)O)cc1 | -9.4 | i | i | i | i
COc1ccc(NC(=O)CSc2nc(=O)n(CCN(C)C)c3c2CCCC3)cc1 | -17.6 | i | i | i | i
COC(=O)C1CCCN1C(=O)COc1ccc(Cl)cc1Br (stereo unspecified) | 5.1* | 8* | i | i | i
Cc1ccc(S(=O)(=O)/N=C2/NC(=O)/C(=C\c3cc(Br)cc(Br)c3O)S2)cc1 | -16.0 | i | i | 7* | i
O=C(/C=C/c1cccc([N+](=O)[O-])c1)NCc1ccccc1 | -5.6 | i | i | i | i
CCC(C)(C)NC(=O)C(c1cccc(OC)c1)N(C(=O)CNC(=O)c1cccs1)c1cccnc1 (stereo unspecified) | -5.4 | i | i | i | i
Cc1ccc(NCc2ccccc2OCc2ccccc2F)cc1 | 1.0 | i | i | 8* | i
Cc1ccc(Cl)cc1NC(=S)N/N=C/c1cccc2ccccc12 | 8.5* | 11* | i | i | i
Cc1c(C(=O)Nc2ccccc2)cnn1-c1ccccc1 | -8.2 | i | i | i | i
COc1ccc(/C=C2\SC(=O)N(CCNC(=O)C3=COCCO3)C2=O)cc1 | -15.0 | i | i | i | i
CC(=O)O[C@H]1C[C@@]2(C)[C@@H](C[C@@H](O)[C@H]3[C@@]4(C)CC[C@@H](O)[C@@H](C)[C@@H]4CC[C@@]32C)/C1=C(\CCC=C(C)C)C(=O)O | -6.3 | i | i | i | i
CC(C)c1cccc(C(C)C)c1OCCCCCN1CCOCC1 | -5.6 | i | i | i | i
CCCCc1n[nH]c(=S)n1Cc1ccc(C)cc1 | -5.4 | i | i | i | -16.6*
CCOC(=O)c1cc(-c2ccccc2)sc1NC(=O)C(C)Sc1nnc(C)s1 (stereo unspecified) | -9.4 | i | i | i | -7.03*
O=C(NCCCN1CCCC1=O)Nc1ccc(F)c(Cl)c1 | -11.3 | i | i | 6* | i
CCOC(=O)C1(Cc2cccc(OC)c2)CCN(C/C=C/c2ccc(OC)cc2)CC1 | -22.1 | i | i | 7* | i
SMILES | hERG protect | KCNQ1 pot | KCNK3 block | KCNQ1 inh | KCNK9 block
CCn1nnc2cc(C(=O)Nc3cc(S(C)(=O)=O)ccc3Cl)ccc21 | -13.1 | 10* | i | i | i
COc1cc(/C=C/C(=O)OCC(=O)N(C)Cc2ccccc2)ccc1O | nt | nt | i | nt | nt
COc1ccc(C(C)NC(=O)CC23CC4CC(CC(C4)C2)C3)cc1 (stereo unspecified) | -7.8 | i | i | i | i
COc1ccc(-c2nnc(Nc3nc4c(OC)cccc4s3)o2)c(OC)c1 | 2.1 | i | i | i | i
O=S(=O)(c1cccc(-c2nnc(SCc3ccc(Cl)cc3)o2)c1)N1CCCCC1 | -5.9 | i | i | i | -7.21*
CC(=O)c1cccc(NC(=O)C(C)OC(=O)C2CCC2)c1 (stereo unspecified) | -4.0 | i | i | i | i
CC(C)CCNC(=O)C12CN(Cc3ccccc3)CC1C(c1ccc([N+](=O)[O-])cc1)=NO2 (stereo unspecified) | -9.7 | i | i | i | i
COc1cc(OC)c(/C=N/NC(=O)COc2cccc3cccnc23)c(OC)c1 | -6.3 | i | i | i | i
COc1ccc(N2C(=O)c3cccc4c(N(C)CCO)ccc(c34)C2=O)cc1 | -11.9 | i | i | 7* | i
C=CCn1c(O)c(N=NC(=S)Nc2ccccc2F)c2cc(S(=O)(=O)N3CCOCC3)ccc21 | 5.9* | 10* | i | i | i
Cc1ccc(C(=O)Nc2cccc(O)c2)cc1S(=O)(=O)N1CCCCCC1 | -5.0 | i | i | i | i
CC(C)N(CCO)Cc1nc(C(c2ccccc2)c2ccccc2)no1 | 0.7 | i | i | i | i
CCOC(=O)c1nc(Nc2ccc(Nc3ccccc3)cc2)c2ccccc2n1 | -16.4 | i | i | i | -7.59*
CCOc1ccc(NC(=O)CN(C)C(=O)c2ccc3c(c2)C(=O)N(CCC(C)C)C3=O)cc1OCC | -11.0 | i | i | i | i
CCCCN(C)C(=O)CCCCn1c(=O)[nH]c2cc(OCC)c(OCC)cc2c1=O | 47.8* | i | i | i | i
Fc1cccc2sc(Nc3nnc(-c4ccccc4)o3)nc12 | 51.2* | 66* | i | i | i
Cn1c(=O)n(C)c2cc(N3CCOCC3)c(NC(=O)c3ccc(F)cc3)cc21 | -14.0 | i | i | i | i
Cc1ccc(-c2cc(C(=O)N/N=C/c3cccnc3)c3ccccc3n2)cc1C | -16.9 | i | -9.74* | i | i
O=C(NC(=S)N1CCCc2ccccc21)c1ccc(Br)cc1 | 42.9* | 16* | i | i | i
COCCNC(=O)C1CCCN(S(=O)(=O)c2cccc3nsnc23)C1 (stereo unspecified) | -5.5 | i | i | i | i
Cc1ccc([C@@H]2[C@@H]3C(=O)N(c4ccccc4)C(=O)[C@@H]3[C@]3(C)C(=O)N(CC4CC4)CC(=O)N23)o1 | -6.1 | i | i | i | i
O=C(CNCC1CCCCC1)Nc1ccc(OC(F)(F)F)cc1 | -20.3 | 20* | i | i | i
CCOc1ccc(S(=O)(=O)N(CC(=O)N2CCC(C(N)=O)CC2)c2ccc(F)cc2)cc1 | -4.2 | i | i | i | i
CCCc1ccc(/C=C2\C(=O)c3ccccc3C(O)=C2C(=O)OCC)cc1 | -8.9 | 8* | nt | i | i
CCC1CC(C(=O)Nc2ccccc2)C(=O)O1 (stereo unspecified) | -3.3 | i | i | i | i
COc1ccccc1CNC(=O)C/C(C)=N/NC(=O)Cc1ccc(Cl)cc1 | -5.3 | i | i | i | i
